High-throughput results: PubChem BioAssay, several laboratories
Compounds with a hit are over-represented: about 0.85% of the library has one in this group of screens.
TRPML3 agonist: human mucolipin-3 channel agonism; HEK293 TRPML3-YFP, Fluo-8 calcium fluorescence; 100% = the carbachol control signal; actives 0.29% (n = 220,000); AID 1448; activation, % at 3 µM;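 active means activation above its plate's cutoff, the mean activation of the plate's test wells plus 3 SD, cut at about 12% in these data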;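 further: 0% = DMSO only wells and 100% = carbachol wells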
Target sequence (Q8TDD5 whole entry, looked up): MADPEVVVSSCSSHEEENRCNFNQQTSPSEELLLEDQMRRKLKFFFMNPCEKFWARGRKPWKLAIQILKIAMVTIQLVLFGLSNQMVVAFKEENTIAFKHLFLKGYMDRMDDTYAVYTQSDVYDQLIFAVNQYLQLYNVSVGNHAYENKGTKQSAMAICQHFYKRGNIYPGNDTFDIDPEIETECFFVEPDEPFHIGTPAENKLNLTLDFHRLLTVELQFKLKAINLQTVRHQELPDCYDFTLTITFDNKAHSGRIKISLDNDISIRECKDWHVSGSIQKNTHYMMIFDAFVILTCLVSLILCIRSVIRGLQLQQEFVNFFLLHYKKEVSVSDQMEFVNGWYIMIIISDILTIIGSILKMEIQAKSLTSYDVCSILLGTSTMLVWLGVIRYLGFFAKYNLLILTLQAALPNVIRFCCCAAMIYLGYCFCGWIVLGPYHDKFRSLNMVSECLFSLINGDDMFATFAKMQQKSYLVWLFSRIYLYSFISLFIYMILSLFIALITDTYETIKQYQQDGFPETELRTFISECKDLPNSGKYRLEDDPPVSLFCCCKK
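Test system: TRPML3-YFP stable HEK293 cells. Doses: single point at 3 µM. Incubation: dye loading 1 h 37 °C then 30 min ambient, 125 s read. Signal: Fluo-8 calcium dye fluorescence, ex 470-495, em 515-575 nm. Measure: percent activation from peak-to-basal fluorescence ratio, scaled between DMSO and carbachol.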
CRFR2-BP ag: agonists of human CRF-binding protein/CRF-R2 receptor complex; activation, % at 13.2 µM; HEK293 CRF-R2/CRF-BP, calcium dye fluorescence (FLIPR); percent of saturating CRF peptide response; AID 588473; actives 0.46% (n = 350,000);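 active means activation of at least 50%, plus an integration ratio under a set limit after plate pattern correction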;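 further: plate controls were neutral control wells without compound for no effect and CRF at EC100 for full effect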
OXTR potentiator: human OXTR potentiation; CHO-OTR cells, Fluo-8 calcium fluorescence, potentiator mode; 0% = oxytocin EC15, 100% = EC100; activation, % at 3 µM; actives 0.061% (n = 320,000); AID 2445;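 active means activation above that plate's cutoff, the mean activation of tested compounds plus 3 SD, cut at about 6.6% in these data, passing the limit was not always enough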;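 further: 100% uses oxytocin at 75 nM as the full agonist control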
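test system = CHO-OTR cells, human receptor | compound = single-point 3.0 µM | schedule = 6 min compound pre-incubation at room temperature, 100 s kinetic read | signal = Fluo-8 no-wash calcium dye fluorescence, excitation 470-495 nm, emission 515-575 nm | repeats = single well per compound, singlicate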
V1R ag counter: activates human V1a receptor in oxytocin agonist counter-screen | P37288 | CHO-V1R cells, Fluo-8 calcium fluorescence, agonist mode; 0% DMSO, 100% 3 nM vasopressin | activation, % at 3 µM | actives 0.25% (n = 320,000) | AID 2797;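 active means activation above the mean activation of all tested compounds plus 3 SD, per screening run, cut at about 20% in these data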;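 further: signal is peak over basal fluorescence ratio across a 100 second FLIPR read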
OXTR agonist: human OXTR agonism | actives 0.32% (n = 320,000) | CHO-OTR cells, Fluo-8 calcium fluorescence; normalized: DMSO 0%, oxytocin 100% | P30559 | AID 2435 | activation, % at 3 µM;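 active means activation above the mean of all tested compounds plus 3 SD, cutoff set per screening run, cut at about 20% in these data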;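 further: peak over basal fluorescence ratio from a 100 s FLIPR kinetic read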
TRPN1 ag: activates the zebrafish TRPN1 channel | HEK293 zebrafish TRPN1-YFP, Fluo-8 calcium fluorescence; 100% = response to 87 µM carbachol | activation, % at 3 µM | actives 0.18% (n = 220,000) | AID 1424;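 active means activation above its plate's cutoff, the mean activation of test wells on that plate plus 3 SD, cut at about 19% in these data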;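 further: 0% = DMSO alone and 100% = 87 µM carbachol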
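System: zebrafish TRPN1-YFP in HEK293 cells / Dosing: 3 µM single point / Timing: dye loading 1 h at 37 °C, then 30 min room temperature / Signal: Fluo-8 calcium fluorescence, excitation 470-495 nm, emission 515-575 nm / Read-out basis: percent activation from peak over basal fluorescence ratio, control-normalized / Control set: high carbachol 87 µM, low DMSO alone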
Starred values were filed as active, the others as inactive.

COc1ccc(C(=O)NC(=S)Nc2ccc(N3CCOCC3)cc2)cc1Cl was read as CRFR2-BP ag 0.8, OXTR potentiator -0.4, V1R ag counter 6.0 and OXTR agonist 4.3.
Cn1c(-c2ccc(C=O)s2)nc2c3ccccc3c3ccccc3c21 was read as TRPML3 agonist 0.6, CRFR2-BP ag 112.0*, OXTR potentiator -8.1, V1R ag counter 2.4, OXTR agonist 0.7 and TRPN1 ag -0.4.
For CC(C)c1cc(=O)oc2c3c4c(cc12)CCCN4CCC3 the results were TRPML3 agonist -0.1, CRFR2-BP ag 7.8, OXTR potentiator -3.6, V1R ag counter -0.9, OXTR agonist -0.9 and TRPN1 ag 0.2.
O=C1SCCC1NS(=O)(=O)c1ccc([N+](=O)[O-])cc1 (configuration not stated) was read as CRFR2-BP ag 2.1, OXTR potentiator 25.7*, V1R ag counter 1.6 and OXTR agonist 0.8.
For Cc1ccc(S(=O)(=O)N(CC(=O)N2CCOCC2)c2ccccc2F)cc1 the results were CRFR2-BP ag 0.7, OXTR potentiator -7.1, V1R ag counter 1.1 and OXTR agonist 0.3.
`COc1ccccc1N1C(=O)C2C(C(=O)c3ccccc3)=NN(c3ccc(C)cc3)C2C1=O` (configuration not stated) gave TRPML3 agonist 0.6, CRFR2-BP ag 91.2*, OXTR potentiator -10.9, V1R ag counter 9.4, OXTR agonist 6.3 and TRPN1 ag 2.9.
For CCN(c1ccc(N=Cc2c(O)n(Cc3ccc(OC)cc3)c(=O)c3ccccc23)cc1)C(C)C the results were TRPML3 agonist 1.2, CRFR2-BP ag 126.9* and TRPN1 ag -0.5.
For CCOc1cc(CNCCc2ccc(S(N)(=O)=O)cc2)ccc1OCc1ccc(Cl)cc1 the results were TRPML3 agonist 5.9, CRFR2-BP ag 5.8, OXTR potentiator -23.1, V1R ag counter 27.2*, OXTR agonist 37.0* and TRPN1 ag 6.9.
Screening CCOc1ccc(CCN2C(=S)N([C@@H](CC(C)C)CN3CCCC3CN3C(=S)NC[C@@H]3CC(C)C)C[C@@H]2Cc2ccccc2)cc1 (some centres not stated) returned CRFR2-BP ag 2.5.
Screening Clc1nssc1=Nc1ccc(Br)cc1 returned TRPML3 agonist 4.1, CRFR2-BP ag 106.6* and TRPN1 ag 0.9.
Screening Cc1ccc(NC(=O)CN2C(=O)N/C(=C/c3ccc(N4CCOCC4)cc3)C2=O)cc1 returned TRPML3 agonist 1.8, CRFR2-BP ag 5.3, OXTR potentiator -5.6, V1R ag counter 1.5, OXTR agonist -1.1 and TRPN1 ag -0.8.
Screening COc1ccc(CCN2CCC(Nc3nc4ccccc4n3Cc3ccc(F)cc3)CC2)cc1 returned TRPML3 agonist 1.5, CRFR2-BP ag -0.3, OXTR potentiator -10.8, V1R ag counter 36.8*, OXTR agonist 45.2* and TRPN1 ag 0.8.
`CN1/C(=C\C=C2/C(=O)Oc3ccccc3C2=O)C(C)(C)c2ccccc21` gave TRPML3 agonist 129.7*, CRFR2-BP ag 322.8*, OXTR potentiator -12.5, V1R ag counter 261.4*, OXTR agonist 366.8* and TRPN1 ag 153.8*.
Cc1cc(=O)[nH]c(SCC(=O)Nc2ccccc2C)n1 was read as TRPML3 agonist 1.4, CRFR2-BP ag -1.4, OXTR potentiator -2.6, V1R ag counter 1.1, OXTR agonist 0.9 and TRPN1 ag 19.5*.
`C=CCn1c(SC(C)CC)nc(O)cc1=O` (configuration not stated) gave TRPML3 agonist 3.4, CRFR2-BP ag 10.9, OXTR potentiator -31.7, V1R ag counter 30.3*, OXTR agonist 45.8* and TRPN1 ag 1.8.
For O=C(C[C@H]1C/C=C\C[C@H](Cc2ccc(F)cc2)C(=O)O[C@@H](c2ccccc2)CNC1=O)N[C@H](CO)Cc1ccccc1 the results were CRFR2-BP ag -1.8, OXTR potentiator -8.0, V1R ag counter 59.8* and OXTR agonist 44.6*.
`COc1ccc(NC(=O)CSc2nnc(C)c3ccccc23)cc1` gave CRFR2-BP ag -0.1, OXTR potentiator -4.0, V1R ag counter 0.1 and OXTR agonist 0.2.
`N#Cc1c2nc3ccccc3nc2n2cc(NC(=O)c3ccc(F)cc3)ccc12` gave TRPML3 agonist 3.0, CRFR2-BP ag 54.7* and TRPN1 ag 3.0.
Screening O=c1c2cc(Cl)ccc2nc(-c2ccc(Cl)c(Cl)c2)n1O returned TRPML3 agonist 0.5, CRFR2-BP ag 134.9*, OXTR potentiator -1.8, V1R ag counter 1.2, OXTR agonist 2.6 and TRPN1 ag 0.5.
For N=c1oc2c3c4c(cc2cc1C(=O)Nc1ccccc1)CCCN4CCC3 the results were TRPML3 agonist 1.4, CRFR2-BP ag 270.6*, OXTR potentiator -21.1, V1R ag counter 59.6*, OXTR agonist 112.0* and TRPN1 ag 2.6.
For CN1CCN(c2ccc(S(=O)(=O)N3CCCCC3)cc2NC(=O)Cc2ccc(Cl)cc2)CC1 the results were TRPML3 agonist 1.1, CRFR2-BP ag 15.2, OXTR potentiator -14.4, V1R ag counter 26.2*, OXTR agonist 21.0* and TRPN1 ag 4.0.
For CC1=NN(c2ccccc2)C(=O)/C1=C\C=C1/N(C)c2ccccc2C1(C)C the results were TRPML3 agonist 3.5, CRFR2-BP ag 52.1*, OXTR potentiator -20.9, V1R ag counter 42.9*, OXTR agonist 34.3* and TRPN1 ag 5.6.
For Cc1ccccc1NC(=O)CN1C(=O)N/C(=C\c2ccc(N3CCOCC3)c(F)c2)C1=O the results were TRPML3 agonist 0.7, CRFR2-BP ag 0.2, OXTR potentiator 9.9*, V1R ag counter 0.1, OXTR agonist 1.6 and TRPN1 ag 1.1.
Screening COC(=O)c1sc2cc([N+](=O)[O-])cc(SCC(C)C)c2c1N returned TRPML3 agonist 1.5, CRFR2-BP ag 54.8*, OXTR potentiator -4.6, V1R ag counter 8.3, OXTR agonist 7.3 and TRPN1 ag 3.7.
For O=C1CN(C(=O)CSc2ccccn2)c2ccccc2N1 the results were CRFR2-BP ag 2.7, OXTR potentiator 2.5, V1R ag counter 0.6 and OXTR agonist 0.8.
For Cc1cc(SCC(=O)Nc2ccccc2C)nc(C)n1 the results were TRPML3 agonist -0.2, CRFR2-BP ag 0.5, OXTR potentiator -8.2, V1R ag counter -0.2, OXTR agonist 0.3 and TRPN1 ag 0.1.
For CC(=O)Nc1cccc(C(=O)/C=C/c2ccc(/C=C/C(=O)c3cccc(NC(C)=O)c3)cc2)c1 the results were TRPML3 agonist 0.9, OXTR potentiator -9.4, V1R ag counter 0.1, OXTR agonist 2.0 and TRPN1 ag 0.7.
Screening CN(C=O)c1cc([N+](=O)[O-])ccc1OCc1ccccc1 returned CRFR2-BP ag -2.0.
